Inhibition data for 8 compounds are collected here from ChEMBL document CHEMBL1811853, “Design and evaluation of 3-aminopyrazolopyridinone kinase inhibitors inspired by the natural product indirubin” (Bioorg Med Chem, 2011).

As a reminder, the inhibition is the drop in the measured response relative to a control, in per cent.

The target of assay [1] is MAP kinase-activated protein kinase 2 (Homo sapiens, UniProt P49137). In words: Inhibition of MAPKAPK2 at 30 uM by microfluidic mobility shift assay. The method, boiled down: (§1)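 Single-concentration screen, singlicate, 30 uM final (diluted from 1 mM DMSO solutions), fluorescently tagged peptide substrate appropriate to each kinase, ATP at apparent Km for each protein. Phosphorylated and unphosphorylated peptides separated electrophoretically; conversion is the phosphorylated peak area over the sum of both peaks. No-inhibitor and no-ATP controls; H89 reference on each plate.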
MAP kinase-activated protein kinase 2, sequence (P49137 whole entry, looked up): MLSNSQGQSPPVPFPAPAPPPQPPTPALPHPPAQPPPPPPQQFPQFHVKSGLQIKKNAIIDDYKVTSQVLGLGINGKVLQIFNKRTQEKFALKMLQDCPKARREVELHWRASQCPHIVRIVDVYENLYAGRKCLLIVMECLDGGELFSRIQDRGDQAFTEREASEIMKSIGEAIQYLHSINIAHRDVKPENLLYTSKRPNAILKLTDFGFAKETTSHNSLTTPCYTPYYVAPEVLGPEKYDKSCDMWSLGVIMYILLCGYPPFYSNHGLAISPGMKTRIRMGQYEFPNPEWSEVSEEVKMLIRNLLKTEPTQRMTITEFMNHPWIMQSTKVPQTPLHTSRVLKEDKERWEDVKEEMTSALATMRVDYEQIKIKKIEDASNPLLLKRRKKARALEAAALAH

The target in assay [2] is T1, Aurora kinase A (Homo sapiens) (UniProt O14965).
T1 sequence (whole entry): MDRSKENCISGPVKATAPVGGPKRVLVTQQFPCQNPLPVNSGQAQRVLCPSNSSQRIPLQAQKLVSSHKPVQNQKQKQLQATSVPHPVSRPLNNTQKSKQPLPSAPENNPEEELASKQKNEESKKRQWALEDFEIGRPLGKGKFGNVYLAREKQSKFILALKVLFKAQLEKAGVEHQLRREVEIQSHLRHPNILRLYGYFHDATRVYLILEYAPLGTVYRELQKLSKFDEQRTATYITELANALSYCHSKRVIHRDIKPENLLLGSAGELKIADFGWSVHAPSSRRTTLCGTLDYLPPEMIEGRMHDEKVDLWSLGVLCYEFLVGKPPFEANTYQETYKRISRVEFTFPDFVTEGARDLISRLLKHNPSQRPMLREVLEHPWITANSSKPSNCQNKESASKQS
The assay can be described thus: Inhibition of AurA at 30 uM by microfluidic mobility shift assay. The method, boiled down: as §1

The target in assay [3] is T2, Protein kinase C zeta type (Homo sapiens) (UniProt Q05513).
T2 sequence (whole entry): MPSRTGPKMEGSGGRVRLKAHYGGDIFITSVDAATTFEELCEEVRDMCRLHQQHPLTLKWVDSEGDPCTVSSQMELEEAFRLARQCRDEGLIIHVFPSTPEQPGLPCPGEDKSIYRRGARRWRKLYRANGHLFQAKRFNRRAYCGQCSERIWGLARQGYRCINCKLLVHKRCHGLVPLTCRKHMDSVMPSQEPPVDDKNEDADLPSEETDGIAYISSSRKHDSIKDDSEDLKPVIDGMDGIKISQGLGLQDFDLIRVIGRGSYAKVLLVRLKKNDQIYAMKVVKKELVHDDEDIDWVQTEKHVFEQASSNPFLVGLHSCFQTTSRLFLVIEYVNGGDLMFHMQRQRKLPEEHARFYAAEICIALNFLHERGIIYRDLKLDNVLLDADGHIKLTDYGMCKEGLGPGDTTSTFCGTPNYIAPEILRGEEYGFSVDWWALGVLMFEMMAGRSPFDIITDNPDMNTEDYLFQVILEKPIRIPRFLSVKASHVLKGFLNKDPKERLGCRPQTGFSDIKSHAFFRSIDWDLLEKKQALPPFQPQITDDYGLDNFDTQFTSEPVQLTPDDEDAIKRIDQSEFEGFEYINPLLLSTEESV
In words: Inhibition of PKCz at 30 uM by microfluidic mobility shift assay. In short, it runs like this: as §1

Assay [4] concerns the target Ribosomal protein S6 kinase alpha-1 (Homo sapiens) (UniProt Q15418). The assay can be described thus: Inhibition of RSK1 at 30 uM by microfluidic mobility shift assay. The method, boiled down: as §1
In assay [5] the target is T3, MAP kinase-activated protein kinase 5 (Homo sapiens) (UniProt Q8IW41).
T3 sequence (whole entry): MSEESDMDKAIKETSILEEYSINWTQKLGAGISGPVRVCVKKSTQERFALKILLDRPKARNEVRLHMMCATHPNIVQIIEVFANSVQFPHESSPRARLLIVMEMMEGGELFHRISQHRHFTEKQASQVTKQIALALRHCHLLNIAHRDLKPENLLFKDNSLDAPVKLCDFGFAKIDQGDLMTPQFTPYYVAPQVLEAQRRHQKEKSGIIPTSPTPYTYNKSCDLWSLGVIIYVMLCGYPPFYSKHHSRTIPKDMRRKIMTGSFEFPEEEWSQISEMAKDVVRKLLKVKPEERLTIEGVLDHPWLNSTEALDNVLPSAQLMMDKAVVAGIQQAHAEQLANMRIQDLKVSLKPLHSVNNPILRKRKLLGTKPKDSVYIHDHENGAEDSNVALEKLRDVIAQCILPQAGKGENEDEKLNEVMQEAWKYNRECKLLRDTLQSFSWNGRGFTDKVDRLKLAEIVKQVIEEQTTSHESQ
In words: Inhibition of PRAK1 at 30 uM by microfluidic mobility shift assay. The method, boiled down:
as §1

Assay [6] concerns the target Mitogen-activated protein kinase 3 (Homo sapiens) (UniProt P27361). In words: Inhibition of ERK1 at 30 uM by microfluidic mobility shift assay. In short, it runs like this: as §1
The target of assay [7] is T4, Serine/threonine-protein kinase Chk1 (Homo sapiens) (UniProt O14757).
T4 sequence (whole entry): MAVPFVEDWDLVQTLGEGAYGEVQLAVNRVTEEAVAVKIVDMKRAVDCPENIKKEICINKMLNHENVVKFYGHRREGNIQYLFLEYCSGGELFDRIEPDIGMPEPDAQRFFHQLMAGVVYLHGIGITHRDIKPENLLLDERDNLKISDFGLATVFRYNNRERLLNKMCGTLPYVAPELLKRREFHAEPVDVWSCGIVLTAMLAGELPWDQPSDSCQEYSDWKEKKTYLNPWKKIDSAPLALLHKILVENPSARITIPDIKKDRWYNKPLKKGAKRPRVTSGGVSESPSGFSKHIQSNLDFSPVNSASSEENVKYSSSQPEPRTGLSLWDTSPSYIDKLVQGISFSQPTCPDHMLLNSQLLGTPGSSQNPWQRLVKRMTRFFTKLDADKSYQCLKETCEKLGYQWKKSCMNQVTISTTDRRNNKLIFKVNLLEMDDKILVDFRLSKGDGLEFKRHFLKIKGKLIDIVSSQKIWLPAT
The assay can be described thus: Inhibition of CHK1 at 30 uM by microfluidic mobility shift assay. In short, it runs like this:
as §1

The target of assay [8] is Tyrosine-protein kinase Fyn (Homo sapiens, UniProt P06241). The assay can be described thus: Inhibition of FYN at 30 uM by microfluidic mobility shift assay. The method, boiled down:
as §1

Assay [9] concerns the target Tyrosine-protein kinase Lyn (Homo sapiens, UniProt P07948). The assay can be described thus: Inhibition of LYN at 30 uM by microfluidic mobility shift assay. In short, it runs like this:
as §1

Assay [10] deals with Serine/threonine-protein kinase Chk2 (Homo sapiens, UniProt O96017). The assay can be described thus: Inhibition of CHK2 at 30 uM by microfluidic mobility shift assay. The method, boiled down:
as §1

The target in assay [11] is Tyrosine-protein kinase Lck (Homo sapiens, UniProt P06239). In words: Inhibition of LCK at 30 uM by microfluidic mobility shift assay. The method, boiled down: as §1
Tyrosine-protein kinase Lck, sequence (P06239 2-509 limits assumed): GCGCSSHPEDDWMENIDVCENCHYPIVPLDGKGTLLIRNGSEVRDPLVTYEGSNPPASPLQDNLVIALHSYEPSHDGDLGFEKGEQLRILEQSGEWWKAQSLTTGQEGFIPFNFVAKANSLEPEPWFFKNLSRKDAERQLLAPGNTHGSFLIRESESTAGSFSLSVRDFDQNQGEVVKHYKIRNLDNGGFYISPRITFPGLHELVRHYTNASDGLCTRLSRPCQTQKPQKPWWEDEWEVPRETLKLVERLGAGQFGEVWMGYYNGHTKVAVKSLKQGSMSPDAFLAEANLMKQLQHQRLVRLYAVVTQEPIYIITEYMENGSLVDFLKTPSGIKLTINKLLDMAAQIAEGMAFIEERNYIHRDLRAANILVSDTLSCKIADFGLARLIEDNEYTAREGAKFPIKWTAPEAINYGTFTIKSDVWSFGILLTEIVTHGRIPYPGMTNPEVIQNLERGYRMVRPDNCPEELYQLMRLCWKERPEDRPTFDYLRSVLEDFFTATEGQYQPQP
Assay [12] deals with Glycogen synthase kinase-3 beta (Homo sapiens) (UniProt P49841). The assay can be described thus: Inhibition of GSK3B at 30 uM by microfluidic mobility shift assay. The method, boiled down: as §1
Glycogen synthase kinase-3 beta (Homo sapiens), sequence (P49841 whole entry, looked up): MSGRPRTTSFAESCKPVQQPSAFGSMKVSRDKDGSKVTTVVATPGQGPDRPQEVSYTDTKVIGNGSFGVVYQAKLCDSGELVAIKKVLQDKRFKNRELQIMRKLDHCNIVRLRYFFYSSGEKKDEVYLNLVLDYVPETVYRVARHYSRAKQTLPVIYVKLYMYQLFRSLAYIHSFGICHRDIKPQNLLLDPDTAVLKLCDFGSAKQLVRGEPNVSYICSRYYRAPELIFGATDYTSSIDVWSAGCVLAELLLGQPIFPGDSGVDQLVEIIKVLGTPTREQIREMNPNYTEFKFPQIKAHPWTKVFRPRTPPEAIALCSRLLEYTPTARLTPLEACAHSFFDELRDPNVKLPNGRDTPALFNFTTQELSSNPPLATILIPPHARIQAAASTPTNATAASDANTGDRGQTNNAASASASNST
For assay [13], the target named is Mitogen-activated protein kinase 1 (Homo sapiens) (UniProt P28482). In words: Inhibition of ERK2 at 30 uM by microfluidic mobility shift assay. In short, it runs like this: as §1
Mitogen-activated protein kinase 1 (Homo sapiens), sequence (P28482 whole entry): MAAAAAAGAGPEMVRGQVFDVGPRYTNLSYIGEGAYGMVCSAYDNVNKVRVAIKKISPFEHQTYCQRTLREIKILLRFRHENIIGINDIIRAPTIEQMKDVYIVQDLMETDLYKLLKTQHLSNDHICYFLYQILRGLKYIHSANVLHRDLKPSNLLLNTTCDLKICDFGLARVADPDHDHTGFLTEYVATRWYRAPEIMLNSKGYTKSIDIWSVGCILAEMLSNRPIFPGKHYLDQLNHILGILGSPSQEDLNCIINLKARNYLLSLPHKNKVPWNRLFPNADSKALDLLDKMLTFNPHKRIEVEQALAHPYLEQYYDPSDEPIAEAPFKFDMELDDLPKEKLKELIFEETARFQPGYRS
The target of assay [14] is RAC-beta serine/threonine-protein kinase (Homo sapiens) (UniProt P31751). In words: Inhibition of AKT2 at 30 uM by microfluidic mobility shift assay. In short, it runs like this:
as §1

The target in assay [15] is Insulin receptor (Homo sapiens) (UniProt P06213). In words: Inhibition of INSR at 30 uM by microfluidic mobility shift assay. In short, it runs like this:
as §1

In assay [16] the target is RAC-alpha serine/threonine-protein kinase (Homo sapiens) (UniProt P31749). In words: Inhibition of AKT1 at 30 uM by microfluidic mobility shift assay. In short, it runs like this:
as §1

Tyrosine-protein kinase Fyn, sequence (P06241 2-537 limits assumed): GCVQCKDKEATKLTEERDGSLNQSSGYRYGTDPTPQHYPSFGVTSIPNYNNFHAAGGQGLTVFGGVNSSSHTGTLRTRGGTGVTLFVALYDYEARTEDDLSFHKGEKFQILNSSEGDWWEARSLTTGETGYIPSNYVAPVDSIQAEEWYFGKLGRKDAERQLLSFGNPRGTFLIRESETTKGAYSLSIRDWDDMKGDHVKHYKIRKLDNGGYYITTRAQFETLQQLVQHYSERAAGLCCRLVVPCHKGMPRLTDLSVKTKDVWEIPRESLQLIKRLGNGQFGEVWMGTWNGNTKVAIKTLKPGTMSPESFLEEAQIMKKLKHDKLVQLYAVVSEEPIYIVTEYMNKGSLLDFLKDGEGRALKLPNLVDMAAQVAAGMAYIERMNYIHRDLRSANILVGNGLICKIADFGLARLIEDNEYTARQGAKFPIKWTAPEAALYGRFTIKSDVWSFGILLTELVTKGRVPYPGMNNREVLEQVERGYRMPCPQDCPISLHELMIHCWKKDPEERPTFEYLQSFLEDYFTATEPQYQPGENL
RAC-alpha serine/threonine-protein kinase (Homo sapiens), sequence (P31749 whole entry): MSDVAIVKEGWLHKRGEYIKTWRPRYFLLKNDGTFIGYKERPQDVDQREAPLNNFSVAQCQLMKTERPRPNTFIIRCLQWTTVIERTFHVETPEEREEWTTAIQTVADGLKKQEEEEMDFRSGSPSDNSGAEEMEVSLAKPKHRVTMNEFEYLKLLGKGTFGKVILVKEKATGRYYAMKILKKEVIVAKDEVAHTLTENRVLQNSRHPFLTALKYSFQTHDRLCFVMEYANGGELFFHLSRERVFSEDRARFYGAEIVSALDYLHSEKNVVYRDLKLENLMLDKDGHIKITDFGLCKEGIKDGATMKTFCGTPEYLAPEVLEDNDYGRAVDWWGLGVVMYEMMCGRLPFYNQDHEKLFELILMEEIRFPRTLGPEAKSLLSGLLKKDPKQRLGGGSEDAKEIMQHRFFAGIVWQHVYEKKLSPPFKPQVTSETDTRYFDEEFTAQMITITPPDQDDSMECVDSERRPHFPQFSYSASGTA
Serine/threonine-protein kinase Chk2, sequence (O96017 whole entry): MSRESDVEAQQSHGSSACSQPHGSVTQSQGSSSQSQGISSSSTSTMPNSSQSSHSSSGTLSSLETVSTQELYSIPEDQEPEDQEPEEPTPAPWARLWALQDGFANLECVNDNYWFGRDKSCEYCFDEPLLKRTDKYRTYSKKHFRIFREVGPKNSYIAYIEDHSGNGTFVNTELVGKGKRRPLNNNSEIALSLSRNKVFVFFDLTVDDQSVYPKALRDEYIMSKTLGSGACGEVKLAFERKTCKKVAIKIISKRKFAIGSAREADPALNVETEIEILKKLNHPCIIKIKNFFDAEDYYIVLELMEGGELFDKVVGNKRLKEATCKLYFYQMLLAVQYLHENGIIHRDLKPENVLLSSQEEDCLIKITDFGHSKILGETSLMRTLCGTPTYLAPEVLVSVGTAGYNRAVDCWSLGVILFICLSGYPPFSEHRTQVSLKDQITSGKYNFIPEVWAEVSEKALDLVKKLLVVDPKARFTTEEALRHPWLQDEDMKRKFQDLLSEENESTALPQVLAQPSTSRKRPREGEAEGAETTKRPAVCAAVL
RAC-beta serine/threonine-protein kinase (Homo sapiens), sequence (P31751 whole entry): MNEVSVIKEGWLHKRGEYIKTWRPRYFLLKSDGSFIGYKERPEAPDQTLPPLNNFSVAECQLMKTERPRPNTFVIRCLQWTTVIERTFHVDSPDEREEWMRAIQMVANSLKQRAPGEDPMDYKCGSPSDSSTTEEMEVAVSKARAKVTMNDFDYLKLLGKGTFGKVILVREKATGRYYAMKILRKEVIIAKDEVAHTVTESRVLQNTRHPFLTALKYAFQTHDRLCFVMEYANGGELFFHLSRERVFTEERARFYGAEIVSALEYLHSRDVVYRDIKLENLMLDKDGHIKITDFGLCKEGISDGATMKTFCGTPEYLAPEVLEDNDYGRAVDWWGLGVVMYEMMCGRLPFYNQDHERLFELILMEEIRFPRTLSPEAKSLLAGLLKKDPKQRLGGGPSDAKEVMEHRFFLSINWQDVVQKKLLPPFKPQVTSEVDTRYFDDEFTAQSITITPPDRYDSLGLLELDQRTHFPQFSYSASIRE
Tyrosine-protein kinase Lyn, sequence (P07948 2-512 limits assumed): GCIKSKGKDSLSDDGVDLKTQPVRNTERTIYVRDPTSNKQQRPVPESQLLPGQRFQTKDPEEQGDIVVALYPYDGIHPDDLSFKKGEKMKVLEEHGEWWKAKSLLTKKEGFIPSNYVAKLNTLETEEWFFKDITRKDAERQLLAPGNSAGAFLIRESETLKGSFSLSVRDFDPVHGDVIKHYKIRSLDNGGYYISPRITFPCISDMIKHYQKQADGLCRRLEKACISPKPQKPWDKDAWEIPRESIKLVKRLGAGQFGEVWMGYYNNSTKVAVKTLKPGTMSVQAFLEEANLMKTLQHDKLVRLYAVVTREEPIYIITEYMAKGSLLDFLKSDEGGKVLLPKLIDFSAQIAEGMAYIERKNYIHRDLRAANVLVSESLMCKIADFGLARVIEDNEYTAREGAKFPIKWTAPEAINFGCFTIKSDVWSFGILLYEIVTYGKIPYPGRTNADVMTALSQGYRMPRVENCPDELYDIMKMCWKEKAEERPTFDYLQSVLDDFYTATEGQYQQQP
Mitogen-activated protein kinase 3 (Homo sapiens), sequence (P27361 whole entry): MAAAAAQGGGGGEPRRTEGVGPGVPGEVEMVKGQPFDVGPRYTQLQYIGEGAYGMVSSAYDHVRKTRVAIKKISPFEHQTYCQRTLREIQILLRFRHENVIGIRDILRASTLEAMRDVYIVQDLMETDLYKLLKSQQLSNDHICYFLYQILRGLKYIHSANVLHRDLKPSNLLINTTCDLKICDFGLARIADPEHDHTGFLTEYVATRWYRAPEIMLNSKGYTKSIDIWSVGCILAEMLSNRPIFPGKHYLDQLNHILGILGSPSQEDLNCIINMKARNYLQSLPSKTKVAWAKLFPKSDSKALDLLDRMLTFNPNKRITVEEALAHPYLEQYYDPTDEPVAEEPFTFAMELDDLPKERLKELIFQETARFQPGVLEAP

Consider `Nc1n[nH]c2cc(-c3ccncc3)[nH]c(=O)c12`, for which the inhibition was determined as 37% in assay [1]; 43% in [2]; 10% in assay [3]; 22% in [4]; 13% in assay [5]; 57% in assay [6]. Moreover, the inhibition is 21% in assay [7]; 28% in [8]; 39% in assay [9]; 34% in [10]; 37% in assay [11]; 95% in assay [12]. For the same compound, the inhibition in assay [13] was 38%; in [14] it was 4%; in [15], 9%; in assay [16], 2%.

`Cc1cc2nc(N)nc(N)c2c(=O)[nH]1`: the inhibition was 26% in assay [1]; 10% in [2]; 8% in [3]; -4% in assay [4]; 3% in assay [5]; 9% in [6]. Also, the inhibition in assay [7] stood at 15%; in [8] it was 11%; in assay [9] it was 10%; in assay [10], 16%; in [11], 12%; in [12] it was 36%. Also, the inhibition in [13] was 9%; in assay [14], 0%; in [15] it was 0%; in [16], 5%.

As to `CN1CCN(c2ccc(-c3cc4c(c(N)nn4C)c(=O)[nH]3)cc2)CC1`, the inhibition in assay [1] was 45%; in assay [2], 52%; in assay [3], 7%; in assay [4], 14%; in assay [5], 26%; in [6] it was 13%. Besides, the inhibition in assay [7] is 67%; in [8], 65%; in [9], 54%; in assay [10] it was 53%; in assay [11] it was 65%; in assay [12] it was 45%. The inhibition in [13] is 4%; in assay [14], -1%; in assay [15], 9%; in assay [16] it was 8%.

Consider `Cc1cc2c(c(N)nn2C)c(N2CC[C@H](O)C2)n1`, for which the inhibition was 2% in assay [1]; 0% in [2]; 19% in assay [3]; -5% in assay [4]; 1% in assay [5]; 2% in [6]. Also, the inhibition in assay [7] is 7%; in assay [8], 1%; in [9] it was 5%; in assay [10] it was -2%; in assay [11], 1%; in [12], -6%. Moreover, the inhibition in [13] is 2%; in assay [14], 4%; in assay [15], -2%; in assay [16], 7%.

In the case of `Cc1cc2[nH]nc(N)c2c(=O)[nH]1`, the inhibition in assay [1] was 30%; in assay [2], 23%; in assay [3], 10%; in assay [4], 6%; in [5] it was 8%; in [6], 4%. The inhibition in assay [7] was found to be 7%; in assay [8], 2%; in assay [9], 3%; in assay [10], 27%; in assay [11], 6%; in assay [12] it was 18%. The inhibition in assay [13] was 0%; in assay [14], 8%; in assay [15], -2%; in assay [16], -3%.

In the case of `COc1ccccc1-c1cc2nn(-c3ccccc3)c(N)c2c(=O)[nH]1`, the inhibition in assay [1] was -1%; in assay [2], 7%; in assay [3], 4%; in [4] it was 3%; in assay [5] it was 6%; in [6] it was 21%. The inhibition in [7] was determined as 3%; in [8] it was 77%; in assay [9], 86%; in [10], 16%; in [11], 72%; in [12] it was 3%. For the same compound, the inhibition in assay [13] was 13%; in assay [14], 0%; in assay [15], -2%; in assay [16], 15%.

As to `Cn1nc(N)c2c(=O)[nH]c(-c3ccccc3)cc21`, the inhibition in assay [1] is 37%; in assay [2] it was 14%; in assay [3], 6%; in assay [4] it was 8%; in assay [5] it was 11%; in assay [6] it was 19%. Moreover, the inhibition is 25% in assay [7]; 26% in [8]; 22% in assay [9]; 16% in assay [10]; 22% in assay [11]; 66% in [12]. In addition, the inhibition in [13] worked out at 13%; in assay [14], 4%; in assay [15], 2%; in assay [16] it was 8%.

Take `CN1CCN(c2ccc(-c3cc4nn(-c5ccccc5)c(N)c4c(=O)[nH]3)cc2)CC1`: the inhibition was found to be 4% in [1]; 66% in [2]; 23% in assay [3]; 19% in [4]; 4% in assay [5]; 0% in assay [6]. Moreover, the inhibition in [7] is 52%; in [8], 99%; in [9] it was 100%; in [10] it was 18%; in [11], 100%; in assay [12], 12%. Further, the inhibition in assay [13] was 7%; in assay [14], 10%; in assay [15] it was 8%; in assay [16], 3%.
